Test results from ChEMBL document CHEMBL2057141, “Imidazolopiperazines: lead optimization of the second-generation antimalarial agents” (J Med Chem, 2012).

What was measured:
[1] = Tmax in Balb/c mouse at 20 mg/kg, po; type: ADME, organism-based; parameters: dose 20 mg/kg, route oral; conditions: in vivo
How it was run: (§1)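 Male Balb/c mice (n = 3 per group). Compound as a 2.5 mg/mL solution in PEG300/D5W 3:1, filtered. Given by lateral tail vein at 5 mg/kg (2 mL/kg) or orally at 20 mg/kg (8 mL/kg). Six serial 50 μL retro-orbital blood samples to 24 h, heparinized plasma. Plasma extracted with acetonitrile:methanol 3:1 with internal standard, LC-MS/MS. Noncompartmental analysis; F = AUCpo×dose_iv/AUCiv×dose_po.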

[2] = test system: Plasmodium berghei; assay: Antimalarial activity against Plasmodium berghei ANKA expressing GFP infected in NMRI mouse assessed as increase of mouse survival at 100 mg/kg, po administered 24 hrs post infection (reference value: 6 to 7 days); type: functional
[3] = Half life in Balb/c mouse at 5 mg/kg, iv; type: ADME, organism-based; parameters: dose 5 mg/kg, route intravenous; conditions: in vivo; how it was run: as §1
[4] = test system: Mus musculus; assay: AUC (0 to 24 hrs) in Balb/c mouse at 5 mg/kg, iv; type: ADME, organism-based, Plasma; parameters: time < 24 hr, dose 5 mg/kg, route intravenous; conditions: in vivo; how it was run: as §1
[5] = test system: Plasmodium berghei; assay: Antimalarial activity against Plasmodium berghei ANKA expressing GFP infected in NMRI mouse assessed as reduction of parasite level in blood at 100 mg/kg, po administered 24 hrs post infection measured after 72 hrs post infection by flow cytometry; type: functional; parameters: scale not given: the % may be the effect or the level left
How it was run: (§2)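 Female NMRI mice (20–22 g, n=3) are infected i.v. with 2×10^7 P. berghei GFP ANKA-infected erythrocytes. Oral compound in 75% PEG300/25% D5W is given at 10 mL/kg, once at 24 h or daily at 24/48/72 h post-infection. Parasitemia is read by flow cytometry at 72 h (single dose) or 96 h (triple dose). Activity is % reduction of mean parasitemia versus untreated controls.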

[6] = test system: Plasmodium falciparum; assay: Antimalarial activity against Plasmodium falciparum 3D7 after 72 hrs by SYBR green fluorescence assay; type: functional, organism-based; conditions: 3D7, 72 h
How it was run: (§3)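 P. falciparum grown in O+ erythrocytes, screened in medium without human serum plus 0.5% Albumax II. Twelve-point half-log dilutions up to 10 μM final. 0.3% parasitemia, 2.5% hematocrit; 72 h at 37 °C under low-oxygen gas. Lysis buffer with SYBR Green added, 24 h at 25 °C, fluorescence read at 485/530 nm.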

[7] = test system: Plasmodium falciparum; assay: Antimalarial activity against Plasmodium falciparum W2 after 72 hrs by SYBR green fluorescence assay; type: functional, organism-based; conditions: W2, 72 h; how it was run: as §3
[8] = test system: Plasmodium berghei; assay: Antimalarial activity against Plasmodium berghei ANKA expressing GFP infected in NMRI mouse assessed as reduction of parasite level in blood at 30 mg/kg, po administered 24 hrs post infection qd for 3 days measured after 96 hrs post infection by flow cytometry; type: functional; parameters: scale not given: the % may be the effect or the level left; how it was run: as §2
[9] = Apparent permeability across apical to basolateral side in human Caco2 cells by LC/MS analysis; type: ADME, cell-based; conditions: Caco-2
How it was run: (§4)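 Caco-2 monolayers in 96-well format. Compound measured in apical and basolateral chambers by LC/MS, giving Papp in the A–B and B–A directions. Values reported in cm/s × 10⁶.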

[10] = molecular target: Voltage-gated inwardly rectifying potassium channel KCNH2 (Homo sapiens, UniProt Q12809); assay: Inhibition of human ERG channel expressed in CHO cells by patch clamp assay; type: cell-based
Voltage-gated inwardly rectifying potassium channel KCNH2, sequence (Q12809 whole entry): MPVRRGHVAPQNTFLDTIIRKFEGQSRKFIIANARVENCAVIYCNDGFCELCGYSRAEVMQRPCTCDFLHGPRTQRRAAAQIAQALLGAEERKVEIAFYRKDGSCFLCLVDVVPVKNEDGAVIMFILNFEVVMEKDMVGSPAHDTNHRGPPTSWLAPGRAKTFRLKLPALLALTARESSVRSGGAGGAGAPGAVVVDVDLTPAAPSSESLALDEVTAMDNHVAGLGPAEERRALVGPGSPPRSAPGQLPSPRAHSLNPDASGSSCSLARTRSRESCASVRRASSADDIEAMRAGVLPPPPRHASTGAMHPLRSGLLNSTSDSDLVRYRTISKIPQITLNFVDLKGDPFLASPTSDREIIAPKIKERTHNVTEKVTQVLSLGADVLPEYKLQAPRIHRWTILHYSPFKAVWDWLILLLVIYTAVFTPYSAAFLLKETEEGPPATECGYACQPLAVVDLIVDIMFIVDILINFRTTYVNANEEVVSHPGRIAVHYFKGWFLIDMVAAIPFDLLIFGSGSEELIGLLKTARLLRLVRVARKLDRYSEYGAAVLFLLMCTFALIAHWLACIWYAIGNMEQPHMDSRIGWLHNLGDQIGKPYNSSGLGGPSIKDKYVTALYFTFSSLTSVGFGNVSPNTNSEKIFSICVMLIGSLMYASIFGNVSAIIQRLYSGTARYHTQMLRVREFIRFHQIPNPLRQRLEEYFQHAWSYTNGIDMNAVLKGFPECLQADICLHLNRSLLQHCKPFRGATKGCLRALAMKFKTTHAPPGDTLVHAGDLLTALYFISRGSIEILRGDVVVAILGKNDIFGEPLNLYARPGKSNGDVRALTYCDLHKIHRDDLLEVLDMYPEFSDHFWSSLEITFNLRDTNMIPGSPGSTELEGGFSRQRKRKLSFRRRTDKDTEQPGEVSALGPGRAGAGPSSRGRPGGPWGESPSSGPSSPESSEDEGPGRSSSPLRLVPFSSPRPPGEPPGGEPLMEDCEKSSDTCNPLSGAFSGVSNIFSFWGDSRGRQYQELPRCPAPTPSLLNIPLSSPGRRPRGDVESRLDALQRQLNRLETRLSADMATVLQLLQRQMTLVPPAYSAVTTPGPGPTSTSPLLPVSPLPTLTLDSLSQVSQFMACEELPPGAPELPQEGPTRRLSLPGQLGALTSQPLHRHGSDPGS

[11] = test system: Plasmodium berghei; assay: Antimalarial activity against Plasmodium berghei ANKA expressing GFP infected in NMRI mouse assessed as increase of mouse survival at 30 mg/kg, po administered 24 hrs post infection (reference value: 6 to 7 days); type: functional
[12] = Clearance in Balb/c mouse plasma at 5 mg/kg, iv; type: ADME, organism-based; parameters: dose 5 mg/kg, route intravenous; how it was run: as §1
[13] = test system: Mus musculus; assay: AUC (0 to 24 hrs) in Balb/c mouse at 20 mg/kg, po; type: ADME, organism-based, Plasma; parameters: time < 24 hr, dose 20 mg/kg, route oral; conditions: in vivo; how it was run: as §1
[14] = Volume of distribution in Balb/c mouse at 5 mg/kg, iv; type: ADME, organism-based; parameters: dose 5 mg/kg, route intravenous; conditions: in vivo; how it was run: as §1
[15] = Permeability of the compound by PAMPA; type: ADME
How it was run: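 PAMPA in 96-well filter plates. Permeated compound quantified by UV absorbance at 260–290 nm. Reported as percentage absorbed.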

[16] = Cmax in Balb/c mouse at 20 mg/kg, po; type: ADME, organism-based; parameters: dose 20 mg/kg, route oral; conditions: in vivo; how it was run: as §1
[17] = Apparent permeability across basolateral to apical side in human Caco2 cells by LC/MS analysis; type: ADME, cell-based; conditions: Caco-2; how it was run: as §4
[18] = Half life in Balb/c mouse at 20 mg/kg, po; type: ADME, organism-based; parameters: dose 20 mg/kg, route oral; conditions: in vivo; how it was run: as §1
[19] = Metabolic stability in rat liver microsomes assessed as hepatic extraction ratio by LC/MS/MS analysis in presence of CYP; type: ADME, Microsome
How it was run: (§5)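 Liver microsomes (human, mouse, rat). Compound depletion followed by LC/MS/MS. Loss of parent used to derive in vitro half-life and hepatic extraction ratio.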

[20] = test system: Plasmodium berghei; assay: Antimalarial activity against Plasmodium berghei ANKA expressing GFP infected in NMRI mouse assessed as reduction of parasite level in blood at 30 mg/kg, po administered 24 hrs post infection measured after 72 hrs post infection by flow cytometry; type: functional; parameters: scale not given: the % may be the effect or the level left; how it was run: as §2
[21] = Metabolic stability in mouse liver microsomes assessed as hepatic extraction ratio by LC/MS/MS analysis in presence of CYP; type: ADME, Microsome; how it was run: as §5
[22] = test system: Rattus norvegicus; assay: Dose normalized AUC (0 to 5 hrs) in Wistar rat at 10 mg/kg, po; type: ADME, organism-based; parameters: dose 10 mg/kg, route oral; conditions: in vivo
How it was run: (§6)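 Rat snapshot PK: two Wistar rats dosed orally at 10 mg/kg, formulated at 2.5 mg/mL in 75% PEG300/25% D5W. Blood (100 μL) taken at 0.5, 1, 3 and 5 h post dose. Plasma pooled by sampling time, then analysed by LC-MS/MS.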

[23] = Metabolic stability in human liver microsomes assessed as hepatic extraction ratio by LC/MS/MS analysis in presence of CYP; type: ADME, Microsome; how it was run: as §5
[24] = Cmax in Wistar rat at 10 mg/kg, po; type: ADME, organism-based; parameters: dose 10 mg/kg, route oral; conditions: Wistar, in vivo; how it was run: as §6
[25] = test system: Mus musculus; assay: Oral bioavailability in Balb/c mouse at 20 mg/kg; type: ADME, organism-based; conditions: in vivo; how it was run: as §1
[26] = test system: Plasmodium berghei; assay: Antimalarial activity against Plasmodium berghei ANKA expressing GFP infected in NMRI mouse assessed as increase of mouse survival at 30 mg/kg, po administered 24 hrs post infection qd for 3 days (reference value: 6 to 7 days); type: functional
[27] = AUC (0 to 5 hrs) in Wistar rat at 10 mg/kg, po; type: ADME, organism-based; parameters: dose 10 mg/kg, route oral; conditions: plasma
[28] = Metabolic stability in mouse liver microsomes assessed as hepatic extraction ratio by LC/MS/MS analysis; type: ADME, Microsome; how it was run: as §5

For `CC1(C)c2nc(-c3ccc(F)cc3)c(Nc3ccc(F)c(F)c3)n2CCN1C(=O)CN`, which Tmax [1] is on record?
The Tmax was 3 h.

And the Survival [2]?
The Survival was 16.7 days.

What about the half-life [3] of the same compound?
Its half-life is 330 min.

What about the AUC [4] of the same compound?
The AUC was 7.062 µM·h.

What about the Activity [5] of the same compound?
The Activity was 99.1%.

And the EC50 [6]?
Its EC50 is 4 nM.

And the EC50 [7]?
Its EC50 is 5 nM.

And the Activity [8]?
Its Activity is 99.7%.

What about the Papp A→B [9] of the same compound?
The Papp A→B was 0.61 ×10⁻⁶ cm/s.

What about the IC50 [10] of the same compound?
The IC50 was over 30 µM.

What about the Survival [11] of the same compound?
The Survival was 15 days.

What about the clearance [12] of the same compound?
Its clearance is 27.5 mL/min/kg.

What about the AUC [13] of the same compound?
The AUC was 21.058 µM·h.

What about the Vd [14] of the same compound?
Its Vd is 7.5 L/kg.

And the permeability [15]?
Its permeability is 51.5%.

What about the Cmax [16] of the same compound?
The Cmax was 1720 nM.

What about the Papp B→A [17] of the same compound?
The Papp B→A was 1.3 ×10⁻⁶ cm/s.

What about the half-life [18] of the same compound?
Its half-life is 313 min.

What about the hepatic extraction ratio [19] of the same compound?
Its hepatic extraction ratio is 0.69.

What about the Activity [20] of the same compound?
Its Activity is 99%.

And the hepatic extraction ratio [21]?
The hepatic extraction ratio was 0.46.

What about the AUC/dose [22] of the same compound?
The AUC/dose was 0.95 min.ug/ml/(mg/kg).

What about the hepatic extraction ratio [23] of the same compound?
The hepatic extraction ratio was 0.53.

What about the Cmax [24] of the same compound?
The Cmax was 96.7 nM.

And the F [25]?
Its F is 75%.

And the Survival [26]?
The Survival was 17 days.

What about the AUC(0-t) at 4 h [27] of the same compound?
The AUC(0-t) at 4 h was 0.367 µM·h.

What does the source list for `Cc1ccc(Nc2c(-c3ccc(F)cc3)nc3n2CC(=O)NC3(C)C)cc1`?
EC50 [6]: 138 nM; EC50 [7]: 136 nM; hepatic extraction ratio [28]: 0.72; hepatic extraction ratio [21]: 0.72

Which EC50 [6] does the source give for `Cc1ccc(Nc2c(-c3ccc(F)cc3)nc3n2CCNC3)cc1` here?
Its EC50 is 161 nM.

And the EC50 [7]?
The EC50 was 178 nM.

And the Papp A→B [9]?
Its Papp A→B is 8.2 ×10⁻⁶ cm/s.

What about the hepatic extraction ratio [28] of the same compound?
The hepatic extraction ratio was 0.8.

What about the permeability [15] of the same compound?
The permeability was 99.5%.

And the Papp B→A [17]?
The Papp B→A was 2.36 ×10⁻⁶ cm/s.

And the hepatic extraction ratio [19]?
The hepatic extraction ratio was 0.96.

And the hepatic extraction ratio [21]?
Its hepatic extraction ratio is 0.87.

And the hepatic extraction ratio [23]?
The hepatic extraction ratio was 0.79.

Which Survival [2] does the source give for `C[C@H]1[C@H](OC(=O)CCC(=O)O)O[C@@H]2O[C@@]3(C)CC[C@H]4[C@H](C)CC[C@@H]1[C@@]24OO3` [ARTESUNATE] here?
Its Survival is 7 days.

And the Activity [8]?
The Activity was 99%.

And the Survival [11]?
Its Survival is 5.8 days.

And the Activity [20]?
Its Activity is 95.6%.

And the Survival [26]?
Its Survival is 12.2 days.

For `C[C@@H]1c2nc(-c3ccc(F)cc3)c(Nc3ccc(F)c(Cl)c3)n2CCN1C(=O)CN`, which EC50 [6] is on record?
Its EC50 is 31 nM.

And the EC50 [7]?
The EC50 was 29 nM.

What does the source list for `CC(C)(N)C(=O)N1CCn2c(nc(-c3ccc(F)cc3)c2Nc2ccc(F)c(F)c2)C1(C)C`?
EC50 [6]: 13 nM; EC50 [7]: 7 nM

Which results are given for `NCC(=O)N1CCn2c(nc(-c3ccc(F)cc3)c2Nc2ccc(F)cc2)C1`?
AUC [4]: 1.072 µM·h; EC50 [6]: 24 nM; EC50 [7]: 23 nM; AUC [13]: 0.965 µM·h; permeability [15]: 52%

What does the source list for `C[C@H]1c2nc(-c3ccc(F)cc3)c(Nc3ccc(F)c(Cl)c3)n2CCN1C(=O)CN`?
EC50 [6]: 29 nM; EC50 [7]: 24 nM

What does the source list for `NCC(=O)N1CCn2c(nc(-c3ccc(F)cc3)c2Nc2ccc(F)c(Cl)c2)C1`?
EC50 [6]: 4 nM; EC50 [7]: 4 nM

Which EC50 [6] does the source give for `CC1(C)Cn2c(nc(-c3ccc(F)cc3)c2Nc2ccc(F)cc2)CN1C(=O)CN` here?
Its EC50 is 82 nM.

What about the EC50 [7] of the same compound?
Its EC50 is 111 nM.

With `CC(C)(N)C(=O)N1CCn2c(nc(-c3ccc(F)cc3)c2Nc2ccc(F)cc2)C1` as the compound, how does the AUC [4] read?
Its AUC is 3.442 µM·h.

And the EC50 [6]?
Its EC50 is 20 nM.

What about the EC50 [7] of the same compound?
Its EC50 is 25 nM.

And the AUC [13]?
The AUC was 17.894 µM·h.

And the permeability [15]?
Its permeability is 81%.
